Experimental data as given in ChEMBL document CHEMBL3751743, “Synthesis and anti-cancer screening of novel heterocyclic-(2H)-1,2,3-triazoles as potential anti-cancer agents” (Medchemcomm, 2015).

Legend:
[1] = Cytotoxicity against human DU145 cells after 48 hrs by SRB assay; type: functional; conditions: DU-145, 48 h
In short: (§1)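 NCI-60 five-dose screen: compounds dissolved in DMSO/H2O, tested at five 10-fold dilutions (10^-4 to 10^-8 M) for 48 h. Growth measured by sulforhodamine B optical density at time zero and after 48 h drug or vehicle exposure. Percentage growth calculated relative to control. GI50 is the molar concentration giving 50% reduction in net cell growth versus day-0 cell numbers.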

[2] = system: MCF7; assay: Cytotoxicity against human MCF7 cells after 48 hrs by SRB assay; type: functional; conditions: MCF7, 48 h; in short: as §1
[3] = system: MDA-MB-231; assay: Cytotoxicity against human MDA-MB-231 cells after 48 hrs by SRB assay; type: functional; conditions: MDA-MB-231, 48 h; in short: as §1
[4] = Cytotoxicity against human Hs 578T cells after 48 hrs by SRB assay; type: functional; in short: as §1
[5] = Cytotoxicity against human BT549 cells after 48 hrs by SRB assay; type: functional; conditions: BT-549, 48 h; in short: as §1
[6] = system: T47D; assay: Cytotoxicity against human T47D cells after 48 hrs by SRB assay; type: functional
In short: (§2)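 NCI-60 five-dose screen. Compounds dissolved in DMSO/H2O and tested at five 10-fold dilutions (10^-4 to 10^-8 M) for 48 h. Growth read by sulforhodamine B optical density at time zero and after 48 h of exposure to compound or vehicle. Percent growth calculated against control. GI50 is the molar concentration giving 50% reduction in net cell growth relative to cell number on day 0.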

[7] = system: MDA-MB-468; assay: Cytotoxicity against human MDA-MB-468 cells after 48 hrs by SRB assay; type: functional; conditions: MDA-MB-468, 48 h; in short: as §1
[8] = biological target: Tubulin (Sus scrofa, UniProt P02554+P02550); assay: Inhibition of porcine brain tubulin polymerization by spectrophotometric analysis
In short: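 Tubulin at 4 mg/mL in cold 80 mM PIPES pH 6.9 with 2 mM MgCl2, 0.5 mM EGTA, GTP and 10% glycerol. Compound (added as 10x stock in 50% DMSO) or DMSO was preincubated 2 min at 37 °C in a prewarmed plate. Cold tubulin was then added, and polymerization at 37 °C was followed by A340 over time. Dose-response, mean ± s.d., n=3.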

[9] = system: CCRF-CEM; assay: Cytotoxicity against human CCRF-CEM cells after 48 hrs by SRB assay; type: functional; in short: as §1
[10] = Cytotoxicity against human HL-60(TB) cells after 48 hrs by SRB assay; type: functional; conditions: HL-60, 48 h; in short: as §1
[11] = system: K562; assay: Cytotoxicity against human K562 cells after 48 hrs by SRB assay; type: functional; conditions: K562, 48 h; in short: as §1
[12] = Cytotoxicity against human MOLT4 cells after 48 hrs by SRB assay; type: functional; conditions: MOLT-4, 48 h; in short: as §1
[13] = Cytotoxicity against human RPMI8226 cells after 48 hrs by SRB assay; type: functional; conditions: RPMI-8226, 48 h; in short: as §1
[14] = system: SR; assay: Cytotoxicity against human SR cells after 48 hrs by SRB assay; type: functional; in short: as §1
[15] = system: A549; assay: Cytotoxicity against human A549 cells after 48 hrs by SRB assay; type: functional; conditions: A549, 48 h; in short: as §1
[16] = system: NCI-H226; assay: Cytotoxicity against human NCI-H226 cells after 48 hrs by SRB assay; type: functional; conditions: NCI-H226, 48 h; in short: as §1
[17] = system: NCI-H23; assay: Cytotoxicity against human NCI-H23 cells after 48 hrs by SRB assay; type: functional; conditions: NCI-H23, 48 h; in short: as §1
[18] = system: NCI-H460; assay: Cytotoxicity against human NCI-H460 cells after 48 hrs by SRB assay; type: functional; conditions: NCI-H460, 48 h; in short: as §1
[19] = system: NCI-H522; assay: Cytotoxicity against human NCI-H522 cells after 48 hrs by SRB assay; type: functional; conditions: NCI-H522, 48 h; in short: as §1
[20] = Cytotoxicity against human COLO205 cells after 48 hrs by SRB assay; type: functional; conditions: COLO 205, 48 h; in short: as §1
[21] = Cytotoxicity against human HCC2998 cells after 48 hrs by SRB assay; type: functional; conditions: HCC 2998, 48 h; in short: as §1
[22] = Cytotoxicity against human HCT116 cells after 48 hrs by SRB assay; type: functional; conditions: HCT-116, 48 h; in short: as §1
[23] = Cytotoxicity against human HCT15 cells after 48 hrs by SRB assay; type: functional; conditions: HCT-15, 48 h; in short: as §1
[24] = system: HT-29; assay: Cytotoxicity against human HT-29 cells after 48 hrs by SRB assay; type: functional; conditions: HT-29, 48 h; in short: as §1
[25] = system: KM12; assay: Cytotoxicity against human KM12 cells after 48 hrs by SRB assay; type: functional; conditions: KM12, 48 h; in short: as §1
[26] = Cytotoxicity against human SW620 cells after 48 hrs by SRB assay; type: functional; conditions: SW-620, 48 h; in short: as §1
[27] = Cytotoxicity against human SF268 cells after 48 hrs by SRB assay; type: functional; conditions: SF-268, 48 h; in short: as §1
[28] = Cytotoxicity against human SF295 cells after 48 hrs by SRB assay; type: functional; conditions: SF-295, 48 h; in short: as §1
[29] = Cytotoxicity against human SF539 cells after 48 hrs by SRB assay; type: functional; conditions: SF-539, 48 h; in short: as §1
[30] = Cytotoxicity against human SNB19 cells after 48 hrs by SRB assay; type: functional; conditions: SNB-19, 48 h; in short: as §1
[31] = Cytotoxicity against human SNB75 cells after 48 hrs by SRB assay; type: functional; conditions: SNB-75, 48 h; in short: as §1
[32] = system: U-251; assay: Cytotoxicity against human U251 cells after 48 hrs by SRB assay; type: functional; conditions: U-251, 48 h; in short: as §2
[33] = Cytotoxicity against human LOXIMVI cells after 48 hrs by SRB assay; type: functional; conditions: LOX IMVI; in short: as §1
[34] = system: M14; assay: Cytotoxicity against human M14 cells after 48 hrs by SRB assay; type: functional; conditions: M14, 48 h; in short: as §1
[35] = system: MDA-MB-435; assay: Cytotoxicity against human MDA-MB-435 cells after 48 hrs by SRB assay; type: functional; conditions: MDA-MB-435, 48 h; in short: as §1
[36] = system: SK-MEL-2; assay: Cytotoxicity against human SK-MEL-2 cells after 48 hrs by SRB assay; type: functional; conditions: SK-MEL-2, 48 h; in short: as §1
[37] = system: SK-MEL-28; assay: Cytotoxicity against human SK-MEL-28 cells after 48 hrs by SRB assay; type: functional; conditions: SK-MEL-28, 48 h; in short: as §1
[38] = system: SK-MEL-5; assay: Cytotoxicity against human SK-MEL-5 cells after 48 hrs by SRB assay; type: functional; conditions: SK-MEL-5, 48 h; in short: as §1
[39] = Cytotoxicity against human UACC257 cells after 48 hrs by SRB assay; type: functional; conditions: UACC-257, 48 h; in short: as §2
[40] = Cytotoxicity against human UACC62 cells after 48 hrs by SRB assay; type: functional; conditions: UACC-62, 48 h; in short: as §2
[41] = Cytotoxicity against human OVCAR3 cells after 48 hrs by SRB assay; type: functional; conditions: OVCAR-3, 48 h; in short: as §1
[42] = Cytotoxicity against human OVCAR4 cells after 48 hrs by SRB assay; type: functional; conditions: OVCAR-4, 48 h; in short: as §1
[43] = Cytotoxicity against human OVCAR5 cells after 48 hrs by SRB assay; type: functional; conditions: OVCAR-5, 48 h; in short: as §1
[44] = Cytotoxicity against human OVCAR8 cells after 48 hrs by SRB assay; type: functional; conditions: OVCAR-8, 48 h; in short: as §1
[45] = Cytotoxicity against human NCI-ADR-RES cells after 48 hrs by SRB assay; type: functional; in short: as §1
[46] = Cytotoxicity against human SKOV3 cells after 48 hrs by SRB assay; type: functional; conditions: SK-OV-3, 48 h; in short: as §1
[47] = system: 786-0; assay: Cytotoxicity against human 786-0 cells after 48 hrs by SRB assay; type: functional; conditions: 786-0, 48 h; in short: as §1
[48] = system: A498; assay: Cytotoxicity against human A498 cells after 48 hrs by SRB assay; type: functional; conditions: A498, 48 h; in short: as §1
[49] = system: ACHN; assay: Cytotoxicity against human ACHN cells after 48 hrs by SRB assay; type: functional; in short: as §1
[50] = Cytotoxicity against human Caki1 cells after 48 hrs by SRB assay; type: functional; conditions: CAKI-1, 48 h; in short: as §1
[51] = Cytotoxicity against human RXF393 cells after 48 hrs by SRB assay; type: functional; conditions: RXF 393, 48 h; in short: as §1
[52] = system: SN12C; assay: Cytotoxicity against human SN12C cells after 48 hrs by SRB assay; type: functional; in short: as §1
[53] = Cytotoxicity against human TK10 cells after 48 hrs by SRB assay; type: functional; conditions: TK-10, 48 h; in short: as §2
[54] = Cytotoxicity against human UO31 cells after 48 hrs by SRB assay; type: functional; conditions: UO-31, 48 h; in short: as §2
[55] = Cytotoxicity against human PC3 cells after 48 hrs by SRB assay; type: functional; conditions: PC-3, 48 h; in short: as §1
[56] = Cytotoxicity against human Hs578T cells assessed as reduction of cell viability after 48 hrs by calcein-AM-based fluorescence analysis; type: functional; conditions: Hs-578T
In short: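 Cells seeded at 3,000 per well in DMEM with 10% FBS and left overnight at 37 °C. A range of compound concentrations or vehicle was then added for 48 h. Cells were washed with DPBS pH 7.4 and loaded with 2 μM calcein-AM for 30 min at 25 °C. Fluorescence read at ex 490/em 520 nm; viability is given relative to untreated control (100%). Mean ± s.d.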

In the case of `COc1cc(-c2n[nH]nc2-c2c[nH]c3ccccc23)cc(OC)c1OC`, the GI50 [1] is reported as 90 nM, the GI50 [2] is reported as 29 nM and the GI50 [3] is reported as 89 nM. For the same compound, the GI50 [4] was 42 nM, the GI50 [5] was 28 nM and the GI50 [6] was 48 nM. The GI50 [7] was 42 nM, the IC50 [8] was 18500 nM and the GI50 [9] was 48 nM. For the same compound, the GI50 [10] was 46 nM, the GI50 [11] was 53 nM and the GI50 [12] was 160 nM. The GI50 [13] was 90 nM, the GI50 [14] was 90 nM and the GI50 [15] was 90 nM. The GI50 [16] was 390 nM, the GI50 [17] was 270 nM and the GI50 [18] was 42 nM. For the same compound, the GI50 [19] was 21 nM, the GI50 [20] was 34 nM and the GI50 [21] was 440 nM. The GI50 [22] was 41 nM, the GI50 [23] was 35 nM and the GI50 [24] was 33 nM. The GI50 [25] was 45 nM, the GI50 [26] was 43 nM and the GI50 [27] was 71 nM. The GI50 [28] was 32 nM, the GI50 [29] was 31 nM and the GI50 [30] was 61 nM. The GI50 [31] was 30 nM, the GI50 [32] was 59 nM and the GI50 [33] was 71 nM. The GI50 [34] was 36 nM, the GI50 [35] was 14 nM and the GI50 [36] was 30 nM. For the same compound, the GI50 [37] was 112 nM, the GI50 [38] was 43 nM and the GI50 [39] was 13900 nM. For the same compound, the GI50 [40] was 43 nM, the GI50 [41] was 33 nM and the GI50 [42] was 1160 nM. It also gave a GI50 [43] of 381 nM, a GI50 [44] of 1160 nM and a GI50 [45] of 34 nM. For the same compound, the GI50 [46] was 42 nM, the GI50 [47] was 35 nM and the GI50 [48] was 35 nM. For the same compound, the GI50 [49] was 43 nM, the GI50 [50] was 44 nM and the GI50 [51] was 164 nM. The GI50 [52] was 1390 nM, the GI50 [53] was 1390 nM and the GI50 [54] was 87 nM. For the same compound, the GI50 [55] was 44 nM.

For `COc1cc(OC)cc(-c2n[nH]nc2-c2cc3ccccc3s2)c1`, the GI50 [56] was 65 nM.
